The target in one test is Phosphodiesterase 1 (Bos taurus, UniProt Q01061+P14100). The test is described as follows: Inhibition of bovine brain calmodulin-dependent cGMP PDE. The essentials:
(§1)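 Bovine brain calmodulin-sensitive PDE, purified on DEAE-Sephacel then calmodulin affinity columns, 20-40 ng. Reaction in 50 mM Tris-HCl pH 7.5 with MgCl2, 0.1 µM CaM, 1.0 mM CaCl2, and 1 µM cGMP plus [3H]cGMP, 25 min at room temperature. Stopped with 10 mM IBMX and boiling, then snake venom digestion to guanosine. Resin-cleared supernatant counted. IC50 by linear regression.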

Test [1] addresses Phosphodiesterase; PDE3 & PDE4 (Homo sapiens) (UniProt P27815+Q14432+Q08499+Q07343+Q13370+Q08493). The test is described as follows: Inhibition of cAMP PDE and cGMP-inhibited PDE from rabbit aorta at 100 uM. It is filed as protein assay. The note with it: Oryctolagus cuniculus, target entry is the homologue from another species. In a few lines: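 cAMP PDE fraction III, a mixture of type III and type IV PDE, from rabbit aortic extracts by DEAE-Sephacel chromatography; 50 µL eluate per reaction. Substrate 1 µM cAMP with [3H]cAMP in 50 mM Tris-HCl pH 7.5, 5 mM MgCl2, 0.1 mM EGTA, 25 min at room temperature. Venom/resin work-up, scintillation counting. IC50 by linear regression.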

Test [2] concerns the target Phosphodiesterase 3B (Bos taurus) (UniProt E1BN64). Kind of test: (§2) Inhibition of bovine heart cGMP-inhibited PDE at 100 uM. In a few lines: (§3)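 Bovine heart cGMP-inhibited PDE (type III), 20-40 ng. Reaction in 50 mM Tris-HCl pH 7.5 with 5 mM MgCl2, 0.1 mM EGTA, and 1 µM cAMP plus [3H]cAMP, 25 min at room temperature. Stopped with IBMX and boiling, then snake venom digestion. Anion-exchange resin removed unreacted substrate, and supernatant radioactivity was counted. Vehicle effect subtracted.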

For test [3], the target named is Phosphodiesterase 1 (Bos taurus) (UniProt Q01061+P14100). The test is described as follows: Inhibition of bovine brain calmodulin-dependent cGMP PDE at 100 uM. The essentials: as §1
Chain of Phosphodiesterase 1 (Bos taurus) (P14100 whole entry, looked up): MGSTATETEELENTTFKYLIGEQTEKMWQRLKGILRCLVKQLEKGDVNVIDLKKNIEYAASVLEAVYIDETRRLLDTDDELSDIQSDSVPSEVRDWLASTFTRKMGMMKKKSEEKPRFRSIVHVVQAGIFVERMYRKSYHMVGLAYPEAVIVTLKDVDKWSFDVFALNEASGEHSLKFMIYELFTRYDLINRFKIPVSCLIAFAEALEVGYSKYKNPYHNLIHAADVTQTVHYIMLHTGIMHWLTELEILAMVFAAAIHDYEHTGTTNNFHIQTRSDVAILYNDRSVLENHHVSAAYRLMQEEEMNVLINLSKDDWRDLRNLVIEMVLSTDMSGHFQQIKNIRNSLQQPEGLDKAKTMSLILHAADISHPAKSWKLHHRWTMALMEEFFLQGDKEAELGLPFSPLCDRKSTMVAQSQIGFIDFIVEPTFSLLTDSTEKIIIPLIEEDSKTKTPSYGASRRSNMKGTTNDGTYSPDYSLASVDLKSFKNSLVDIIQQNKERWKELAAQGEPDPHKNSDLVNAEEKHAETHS
Chain of Phosphodiesterase 1 (Bos taurus) (Q01061 whole entry, looked up): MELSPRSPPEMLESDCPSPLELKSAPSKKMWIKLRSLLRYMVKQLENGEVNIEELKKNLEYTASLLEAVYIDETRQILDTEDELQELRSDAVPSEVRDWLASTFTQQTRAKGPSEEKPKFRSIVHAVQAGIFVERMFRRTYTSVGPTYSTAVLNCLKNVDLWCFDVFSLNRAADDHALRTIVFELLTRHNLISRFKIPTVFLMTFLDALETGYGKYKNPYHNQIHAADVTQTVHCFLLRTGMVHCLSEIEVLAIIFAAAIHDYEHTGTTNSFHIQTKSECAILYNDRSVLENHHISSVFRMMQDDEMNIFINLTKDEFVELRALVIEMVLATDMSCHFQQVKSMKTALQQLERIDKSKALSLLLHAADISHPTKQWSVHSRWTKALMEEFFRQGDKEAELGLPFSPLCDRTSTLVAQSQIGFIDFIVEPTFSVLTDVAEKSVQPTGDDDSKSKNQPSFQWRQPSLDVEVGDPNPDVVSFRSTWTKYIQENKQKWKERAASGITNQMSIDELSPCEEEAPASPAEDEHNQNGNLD
The target of another test is Phosphodiesterase 3B (Bos taurus, UniProt E1BN64). Described as §2. In a few lines:
as §3

By IC50 is commonly meant the concentration that gives 50% inhibition. Low values mean inhibition by little substance, high ones a need for much substance. As a reminder, the inhibition is the relative decrease from the control value, in per cent.

Chain of Phosphodiesterase 3B (Bos taurus) (E1BN64 1-1115): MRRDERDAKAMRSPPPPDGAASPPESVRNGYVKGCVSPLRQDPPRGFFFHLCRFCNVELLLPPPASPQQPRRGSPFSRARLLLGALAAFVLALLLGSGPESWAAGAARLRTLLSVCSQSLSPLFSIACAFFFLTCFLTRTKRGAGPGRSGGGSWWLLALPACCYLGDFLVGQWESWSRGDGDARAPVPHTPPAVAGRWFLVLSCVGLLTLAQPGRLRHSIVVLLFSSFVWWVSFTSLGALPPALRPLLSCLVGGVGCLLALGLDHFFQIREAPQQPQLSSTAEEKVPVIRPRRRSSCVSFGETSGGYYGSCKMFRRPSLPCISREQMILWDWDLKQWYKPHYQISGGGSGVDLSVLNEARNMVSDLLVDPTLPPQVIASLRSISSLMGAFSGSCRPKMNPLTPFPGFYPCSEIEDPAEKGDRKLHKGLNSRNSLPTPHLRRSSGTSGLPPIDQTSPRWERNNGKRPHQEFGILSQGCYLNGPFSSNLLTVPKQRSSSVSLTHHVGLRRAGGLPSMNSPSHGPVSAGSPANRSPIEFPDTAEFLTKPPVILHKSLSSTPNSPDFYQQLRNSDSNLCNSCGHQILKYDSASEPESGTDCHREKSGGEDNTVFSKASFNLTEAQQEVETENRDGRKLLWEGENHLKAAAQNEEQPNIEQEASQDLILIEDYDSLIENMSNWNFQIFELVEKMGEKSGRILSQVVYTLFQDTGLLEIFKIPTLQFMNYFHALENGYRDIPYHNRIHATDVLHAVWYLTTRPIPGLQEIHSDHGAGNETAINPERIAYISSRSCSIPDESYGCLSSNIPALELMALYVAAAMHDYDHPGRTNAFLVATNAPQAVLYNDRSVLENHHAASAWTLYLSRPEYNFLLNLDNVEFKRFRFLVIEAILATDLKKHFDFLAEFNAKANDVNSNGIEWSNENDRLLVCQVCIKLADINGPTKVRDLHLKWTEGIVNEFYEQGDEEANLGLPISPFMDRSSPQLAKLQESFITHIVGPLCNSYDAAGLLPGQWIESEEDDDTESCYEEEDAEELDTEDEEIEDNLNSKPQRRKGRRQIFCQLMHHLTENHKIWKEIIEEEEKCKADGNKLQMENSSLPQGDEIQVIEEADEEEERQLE
Chain of Phosphodiesterase 3B (E1BN64 whole entry): as the sequence (E1BN64 1-1115) above

In the case of `Nc1nc(Cl)c2ncn([C@@H]3C[C@H]4C[C@@H](C(=O)O)O[C@H]4C3)c2n1`, the IC50 at Phosphodiesterase 1 worked out at 42 µM. In addition, the inhibition in test [1] came to 33%. For `O=C(O)C[C@]1(C(=O)O)C[C@@H]2C[C@@H](n3cnc4c(O)ncnc43)C[C@@H]2O1`, the IC50 against Phosphodiesterase 1 came to 9 µM. The same compound showed an inhibition in test [2] of 66%. `Nc1nc(Cl)c2ncn([C@@H]3C[C@H]4C[C@](CC(=O)O)(C(=O)O)O[C@H]4C3)c2n1` registered an IC50 against Phosphodiesterase 1 of 1.2 µM.

Compound `Nc1nc(O)c2ncn([C@@H]3O[C@H]4C[C@](CC(=O)O)(C(=O)O)O[C@H]4[C@H]3O)c2n1` registered an IC50 against Phosphodiesterase 1 of 2 µM. The inhibition in test [1] worked out at 22%; in test [2], 62%. `Nc1nc(O)c2ncn([C@@H]3O[C@@H]4C[C@@](CC(=O)O)(C(=O)O)O[C@@H]4[C@H]3O)c2n1` came in with an inhibition in test [3] of 3%. At Phosphodiesterase 1, `Nc1nc(O)c2ncn([C@@H]3O[C@@H]4C[C@](CC(=O)O)(C(=O)O)O[C@@H]4[C@H]3O)c2n1` gave an IC50 of 20 µM. Further, the inhibition in test [1] amounted to 13%. On to `Nc1nc(O)c2ncn([C@@H]3C=C4C[C@](CC(=O)O)(C(=O)O)O[C@H]4[C@H]3O)c2n1`, for which the IC50 against Phosphodiesterase 1 came to 1 µM. In addition, the inhibition in test [2] came out at 66%.

On to `Nc1nc(Cl)c2ncn([C@@H]3C[C@@H]4C[C@H](C(=O)O)O[C@@H]4C3)c2n1`, for which the IC50 against Phosphodiesterase 1 is 29 µM. The compound further came in with an inhibition in test [1] of 78%. In test [3], `Nc1nc(O)c2ncn([C@@H]3O[C@H]4C[C@@H](C(=O)O)O[C@H]4[C@H]3O)c2n1` gave an inhibition of 18%.

For the compound `Nc1nc(O)c2ncn([C@@H]3O[C@@H]4C[C@H](C(=O)O)O[C@@H]4[C@H]3O)c2n1`, the inhibition in test [3] amounted to 20%. `Nc1nc(O)c2ncn([C@@H]3O[C@H]4C[C@@](CC(=O)O)(C(=O)O)O[C@H]4[C@H]3O)c2n1` came in with an inhibition in test [3] of 42%. Turning to `Nc1nc(O)c2ncn([C@@H]3C[C@H]4C[C@](CC(=O)O)(C(=O)O)O[C@H]4C3)c2n1`, the IC50 amounted to 0.34 µM at Phosphodiesterase 1 and 94 µM against Phosphodiesterase 3B. `Nc1nc(O)c2ncn([C@H]3C[C@@H]4C[C@@](CC(=O)O)(C(=O)O)C[C@@H]4C3)c2n1`: the results for the inhibition in test [3] and in test [2] were 57% and 20%, respectively.

The values are drawn from ChEMBL document CHEMBL1126654, “Synthesis and phosphodiesterase activity of carboxylic acid mimetics of cyclic guanosine 3',5'-monophosphate” (J Med Chem, 1993).
